Reference: ChEMBL document CHEMBL5058577, “EUbOPEN Chemogenomics Library 2 (Multiplex)” (2022)

Test system: U2OS
Assay: Multiplex assay against U2OS
Format: toxicity, cell-based
Settings: human
Procedure, shortened: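 With compound added, live cells were imaged on a CQ1 microscope at 37°C and 5% CO2; staining with Hoechst33342, BioTracker Green Microtubule Cytoskeleton Dye, MitoTracker Red and Annexin V Alexa Fluor 680 had been done at seeding. The CellPathfinder machine-learning gating scheme split cells into Hoechst high-intensity objects or normal cells, normal cells into healthy, pyknosed or fragmented nuclei, and pyknosed cells into mitotic or apoptotic. The tubulin, mitochondrial-mass and membrane-permeability phenotypes are per cents of healthy-nucleus cells.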

[1] = 12 h, 1 µM, compound concentration 1 uM, replicate 1
[2] = 12 h, 1 µM, compound concentration 1 uM, replicate 2
[3] = 12 h, 10 µM, compound concentration 10 uM, replicate 1
[4] = 12 h, 10 µM, compound concentration 10 uM, replicate 2
[5] = 24 h, 1 µM, compound concentration 1 uM, replicate 1
[6] = 24 h, 1 µM, compound concentration 1 uM, replicate 2
[7] = 24 h, 10 µM, compound concentration 10 uM, replicate 1
[8] = 24 h, 10 µM, compound concentration 10 uM, replicate 2
[9] = 48 h, 1 µM, compound concentration 1 uM, replicate 1
[10] = 48 h, 1 µM, compound concentration 1 uM, replicate 2
[11] = 48 h, 10 µM, compound concentration 10 uM, replicate 1
[12] = 48 h, 10 µM, compound concentration 10 uM, replicate 2

CN(C)c1ccnc2sc3c(=O)n(N4CCCCCC4)cnc3c12
Population Apoptotic (%) [1]: 81%
Population Fragmented Nuclei (%) [1]: 19%
Population Healthy Nuclei (%) [1]: 72%
Population Hoechst High Intensity Objects (%) [1]: 1%
Population Membrane Permeable-Phenotype (%) [1]: 4%
Population Mitochondria Different-Phenotype (%) [1]: 2%
Population Mitotic Cells (%) [1]: 18%
Population Normal (%) [1]: 98%
Population Pyknosed Nuclei (%) [1]: 7%
Population Tubulin-Different-Phenotype (%) [1]: 2%
Total Cell Count [1]: 284
Population Apoptotic (%) [2]: 87%
Population Fragmented Nuclei (%) [2]: 16%
Population Healthy Nuclei (%) [2]: 77%
Population Membrane Permeable-Phenotype (%) [2]: 6%
Population Mitotic Cells (%) [2]: 12%
Population Pyknosed Nuclei (%) [2]: 6%
Total Cell Count [2]: 132
Population Apoptotic (%) [3]: 41%
Population Fragmented Nuclei (%) [3]: 30%
Population Healthy Nuclei (%) [3]: 56%
Population Hoechst High Intensity Objects (%) [3]: 4%
Population Membrane Permeable-Phenotype (%) [3]: 30%
Population Mitochondria Different-Phenotype (%) [3]: 14%
Population Mitotic Cells (%) [3]: 58%
Population Normal (%) [3]: 95%
Population Pyknosed Nuclei (%) [3]: 12%
Population Tubulin-Different-Phenotype (%) [3]: 20%
Total Cell Count [3]: 249
Population Apoptotic (%) [4]: 88%
Population Fragmented Nuclei (%) [4]: 18%
Population Healthy Nuclei (%) [4]: 71%
Population Hoechst High Intensity Objects (%) [4]: 5%
Population Membrane Permeable-Phenotype (%) [4]: 23%
Population Mitochondria Different-Phenotype (%) [4]: 27%
Population Mitotic Cells (%) [4]: 11%
Population Normal (%) [4]: 94%
Population Pyknosed Nuclei (%) [4]: 9%
Population Tubulin-Different-Phenotype (%) [4]: 22%
Total Cell Count [4]: 101
Population Apoptotic (%) [5]: 87%
Population Fragmented Nuclei (%) [5]: 16%
Population Healthy Nuclei (%) [5]: 72%
Population Hoechst High Intensity Objects (%) [5]: 2%
Population Membrane Permeable-Phenotype (%) [5]: 3%
Population Mitochondria Different-Phenotype (%) [5]: 3%
Population Mitotic Cells (%) [5]: 12%
Population Normal (%) [5]: 97%
Population Pyknosed Nuclei (%) [5]: 10%
Population Tubulin-Different-Phenotype (%) [5]: 1%
Total Cell Count [5]: 326
Population Apoptotic (%) [6]: 72%
Population Fragmented Nuclei (%) [6]: 15%
Population Healthy Nuclei (%) [6]: 76%
Population Membrane Permeable-Phenotype (%) [6]: 6%
Population Mitotic Cells (%) [6]: 27%
Population Pyknosed Nuclei (%) [6]: 7%
Population Tubulin-Different-Phenotype (%) [6]: 4%
Total Cell Count [6]: 150
Population Apoptotic (%) [7]: 68%
Population Fragmented Nuclei (%) [7]: 28%
Population Healthy Nuclei (%) [7]: 56%
Population Hoechst High Intensity Objects (%) [7]: 4%
Population Membrane Permeable-Phenotype (%) [7]: 22%
Population Mitochondria Different-Phenotype (%) [7]: 15%
Population Mitotic Cells (%) [7]: 31%
Population Normal (%) [7]: 95%
Population Pyknosed Nuclei (%) [7]: 15%
Population Tubulin-Different-Phenotype (%) [7]: 14%
Total Cell Count [7]: 260
Population Apoptotic (%) [8]: 100%
Population Fragmented Nuclei (%) [8]: 11%
Population Healthy Nuclei (%) [8]: 75%
Population Hoechst High Intensity Objects (%) [8]: 3%
Population Membrane Permeable-Phenotype (%) [8]: 23%
Population Mitochondria Different-Phenotype (%) [8]: 25%
Population Mitotic Cells (%) [8]: 0%
Population Normal (%) [8]: 96%
Population Pyknosed Nuclei (%) [8]: 13%
Population Tubulin-Different-Phenotype (%) [8]: 24%
Total Cell Count [8]: 108
Population Apoptotic (%) [9]: 90%
Population Fragmented Nuclei (%) [9]: 17%
Population Healthy Nuclei (%) [9]: 74%
Population Hoechst High Intensity Objects (%) [9]: 2%
Population Membrane Permeable-Phenotype (%) [9]: 4%
Population Mitochondria Different-Phenotype (%) [9]: 1%
Population Mitotic Cells (%) [9]: 9%
Population Normal (%) [9]: 97%
Population Pyknosed Nuclei (%) [9]: 8%
Population Tubulin-Different-Phenotype (%) [9]: 2%
Total Cell Count [9]: 486
Population Apoptotic (%) [10]: 92%
Population Fragmented Nuclei (%) [10]: 15%
Population Healthy Nuclei (%) [10]: 72%
Population Membrane Permeable-Phenotype (%) [10]: 5%
Population Mitochondria Different-Phenotype (%) [10]: 5%
Population Mitotic Cells (%) [10]: 7%
Population Pyknosed Nuclei (%) [10]: 11%
Total Cell Count [10]: 239
Population Apoptotic (%) [11]: 68%
Population Fragmented Nuclei (%) [11]: 28%
Population Healthy Nuclei (%) [11]: 57%
Population Hoechst High Intensity Objects (%) [11]: 4%
Population Membrane Permeable-Phenotype (%) [11]: 15%
Population Mitochondria Different-Phenotype (%) [11]: 11%
Population Mitotic Cells (%) [11]: 31%
Population Normal (%) [11]: 95%
Population Pyknosed Nuclei (%) [11]: 14%
Population Tubulin-Different-Phenotype (%) [11]: 7%
Total Cell Count [11]: 325
Population Apoptotic (%) [12]: 72%
Population Fragmented Nuclei (%) [12]: 15%
Population Healthy Nuclei (%) [12]: 61%
Population Hoechst High Intensity Objects (%) [12]: 9%
Population Membrane Permeable-Phenotype (%) [12]: 21%
Population Mitochondria Different-Phenotype (%) [12]: 19%
Population Mitotic Cells (%) [12]: 27%
Population Normal (%) [12]: 90%
Population Pyknosed Nuclei (%) [12]: 22%
Population Tubulin-Different-Phenotype (%) [12]: 23%
Total Cell Count [12]: 140

C[C@H](NC(=O)c1c(C(F)F)nn(C)c1Oc1cccc(C(F)(F)F)c1)c1ccc(C(=O)O)cc1 [PALUPIPRANT]
Population Apoptotic (%) [1]: 60%
Population Fragmented Nuclei (%) [1]: 27%
Population Healthy Nuclei (%) [1]: 63%
Population Hoechst High Intensity Objects (%) [1]: 3%
Population Membrane Permeable-Phenotype (%) [1]: 4%
Population Mitochondria Different-Phenotype (%) [1]: 1%
Population Mitotic Cells (%) [1]: 39%
Population Normal (%) [1]: 96%
Population Pyknosed Nuclei (%) [1]: 8%
Population Tubulin-Different-Phenotype (%) [1]: 1%
Total Cell Count [1]: 266
Population Apoptotic (%) [2]: 91%
Population Fragmented Nuclei (%) [2]: 12%
Population Healthy Nuclei (%) [2]: 78%
Population Hoechst High Intensity Objects (%) [2]: 0%
Population Mitochondria Different-Phenotype (%) [2]: 0%
Population Mitotic Cells (%) [2]: 8%
Population Normal (%) [2]: 99%
Population Pyknosed Nuclei (%) [2]: 9%
Population Tubulin-Different-Phenotype (%) [2]: 2%
Total Cell Count [2]: 132
Population Apoptotic (%) [3]: 83%
Population Fragmented Nuclei (%) [3]: 28%
Population Healthy Nuclei (%) [3]: 62%
Population Hoechst High Intensity Objects (%) [3]: 3%
Population Membrane Permeable-Phenotype (%) [3]: 7%
Population Mitochondria Different-Phenotype (%) [3]: 4%
Population Mitotic Cells (%) [3]: 16%
Population Normal (%) [3]: 96%
Population Pyknosed Nuclei (%) [3]: 8%
Population Tubulin-Different-Phenotype (%) [3]: 5%
Total Cell Count [3]: 293
Population Apoptotic (%) [4]: 100%
Population Fragmented Nuclei (%) [4]: 13%
Population Healthy Nuclei (%) [4]: 77%
Population Membrane Permeable-Phenotype (%) [4]: 5%
Population Mitochondria Different-Phenotype (%) [4]: 2%
Population Mitotic Cells (%) [4]: 0%
Population Tubulin-Different-Phenotype (%) [4]: 2%
Total Cell Count [4]: 117
Population Apoptotic (%) [5]: 87%
Population Fragmented Nuclei (%) [5]: 20%
Population Healthy Nuclei (%) [5]: 72%
Population Hoechst High Intensity Objects (%) [5]: 2%
Population Membrane Permeable-Phenotype (%) [5]: 4%
Population Mitochondria Different-Phenotype (%) [5]: 1%
Population Mitotic Cells (%) [5]: 12%
Population Normal (%) [5]: 97%
Population Pyknosed Nuclei (%) [5]: 7%
Population Tubulin-Different-Phenotype (%) [5]: 3%
Total Cell Count [5]: 316
Population Apoptotic (%) [6]: 94%
Population Fragmented Nuclei (%) [6]: 14%
Population Healthy Nuclei (%) [6]: 73%
Population Hoechst High Intensity Objects (%) [6]: 1%
Population Membrane Permeable-Phenotype (%) [6]: 5%
Population Mitochondria Different-Phenotype (%) [6]: 0%
Population Mitotic Cells (%) [6]: 5%
Population Normal (%) [6]: 98%
Population Pyknosed Nuclei (%) [6]: 11%
Population Tubulin-Different-Phenotype (%) [6]: 5%
Total Cell Count [6]: 147
Population Apoptotic (%) [7]: 91%
Population Fragmented Nuclei (%) [7]: 18%
Population Healthy Nuclei (%) [7]: 74%
Population Hoechst High Intensity Objects (%) [7]: 2%
Population Membrane Permeable-Phenotype (%) [7]: 5%
Population Mitochondria Different-Phenotype (%) [7]: 3%
Population Mitotic Cells (%) [7]: 8%
Population Normal (%) [7]: 97%
Population Pyknosed Nuclei (%) [7]: 7%
Population Tubulin-Different-Phenotype (%) [7]: 1%
Total Cell Count [7]: 339
Population Fragmented Nuclei (%) [8]: 13%
Population Healthy Nuclei (%) [8]: 77%
Population Mitochondria Different-Phenotype (%) [8]: 1%
Population Pyknosed Nuclei (%) [8]: 8%
Population Tubulin-Different-Phenotype (%) [8]: 0%
Total Cell Count [8]: 139
Population Apoptotic (%) [9]: 82%
Population Fragmented Nuclei (%) [9]: 15%
Population Healthy Nuclei (%) [9]: 73%
Population Hoechst High Intensity Objects (%) [9]: 2%
Population Membrane Permeable-Phenotype (%) [9]: 3%
Population Mitochondria Different-Phenotype (%) [9]: 1%
Population Mitotic Cells (%) [9]: 17%
Population Normal (%) [9]: 97%
Population Pyknosed Nuclei (%) [9]: 11%
Population Tubulin-Different-Phenotype (%) [9]: 1%
Total Cell Count [9]: 426
Population Apoptotic (%) [10]: 92%
Population Healthy Nuclei (%) [10]: 70%
Population Hoechst High Intensity Objects (%) [10]: 0%
Population Mitochondria Different-Phenotype (%) [10]: 0%
Population Mitotic Cells (%) [10]: 7%
Population Normal (%) [10]: 99%
Population Pyknosed Nuclei (%) [10]: 13%
Population Tubulin-Different-Phenotype (%) [10]: 2%
Total Cell Count [10]: 207
Population Apoptotic (%) [11]: 91%
Population Fragmented Nuclei (%) [11]: 18%
Population Healthy Nuclei (%) [11]: 73%
Population Hoechst High Intensity Objects (%) [11]: 2%
Population Membrane Permeable-Phenotype (%) [11]: 5%
Population Mitochondria Different-Phenotype (%) [11]: 3%
Population Mitotic Cells (%) [11]: 8%
Population Normal (%) [11]: 97%
Population Pyknosed Nuclei (%) [11]: 7%
Population Tubulin-Different-Phenotype (%) [11]: 3%
Total Cell Count [11]: 463
Population Apoptotic (%) [12]: 85%
Population Fragmented Nuclei (%) [12]: 14%
Population Healthy Nuclei (%) [12]: 79%
Population Hoechst High Intensity Objects (%) [12]: 1%
Population Membrane Permeable-Phenotype (%) [12]: 1%
Population Mitochondria Different-Phenotype (%) [12]: 1%
Population Mitotic Cells (%) [12]: 14%
Population Normal (%) [12]: 98%
Population Pyknosed Nuclei (%) [12]: 6%
Population Tubulin-Different-Phenotype (%) [12]: 0%
Total Cell Count [12]: 223
